Reference: ChEMBL document CHEMBL1126114, “A novel orally active inhibitor of IL-1 generation: synthesis and structure-activity relationships of 3-(4-hydroxy-1-naphthalenyl)-2-propenoic acid derivatives” (J Med Chem, 1992)
“And” between values parts separate entries of the source, which are not always exact repeats. Identical values can stand only once.

Key:
Rattus norvegicus [1] = experiment: Activity against arthritis on adjuvant-untreated paw in rats at 50 mg/Kg by oral administration; assay type: functional
Method in brief: (§1)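 Adjuvant arthritis in rats; drug given orally once daily from the first day of adjuvant treatment. Swelling of the adjuvant-untreated paw measured by plethysmometer on day 15 after adjuvant; % inhibition versus control. Mean ± SEM of 6–10 animals; significance versus control.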

Rattus norvegicus [2] = experiment: Inhibitory activity against PGE-2 on CMC-LPS air-pouch model at 25 mg/Kg by oral administration; assay type: functional
Method in brief: (§2)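 Rat CMC-LPS air pouch (air, 2% CMC-Na, then LPS 5 ng). Oral dosing in 0.5% methyl cellulose 2 h before LPS. PGE2 in the exudate supernatant collected 4 h after LPS, measured by radioimmunoassay.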

Rattus norvegicus [3] = experiment: Inhibitory activity against IL-1 on CMC-LPS air-pouch model at 200 mg/Kg by oral administration; assay type: functional
Method in brief: (§3)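 Rat CMC-LPS air pouch: air s.c., 2% CMC-Na 24 h later, LPS 5 ng 24 h after that. Compound given orally in 0.5% methyl cellulose 2 h before LPS. Exudate collected at 4 h; IL-1 (extra- plus intracellular) read by LAF assay against a recombinant human IL-1α curve.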

Rattus norvegicus [4] = experiment: The compound was tested for PGE-2 generation on CMC-LPS air-pouch model at 200 mg/Kg by oral administration; assay type: functional, organism-based
Method in brief: (§4)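 Rat dorsal air pouch: CMC-Na (2% w/v, 6 mL) injected 24 h after the air, LPS (5 ng) 24 h after that. Oral dosing as a suspension in 0.5% methyl cellulose 2 h before LPS. Exudate sampled 4 h post-LPS; PGE2 in the exudate supernatant measured by radioimmunoassay. Percent inhibition versus control; five animals per group.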

Rattus norvegicus [5] = experiment: Inhibitory activity against IL-1 on CMC-LPS air-pouch model at 50 mg/Kg by oral administration; assay type: functional; method in brief: as §3
Rattus norvegicus [6] = experiment: The compound was tested for PGE-2 generation on CMC-LPS air-pouch model at 100 mg/Kg by oral administration; assay type: functional, organism-based; method in brief: as §4
Rattus norvegicus [7] = experiment: The compound was tested for Granuloma generation on CMC-LPS air-pouch model at 200 mg/Kg by oral administration; assay type: functional
Method in brief: (§5)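 Rat CMC-LPS air pouch (air, 2% CMC-Na, then LPS 5 ng). Oral dosing in 0.5% methyl cellulose 2 h before LPS. Granuloma wet weight determined 5 days after LPS; % inhibition versus control, with an LPS-free group included.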

Rattus norvegicus [8] = experiment: Inhibitory activity against Granuloma on CMC-LPS air-pouch model at 25 mg/Kg by oral administration; assay type: functional; method in brief: as §5
Rattus norvegicus [9] = experiment: The compound was tested for PGE-2 generation on CMC-LPS air-pouch model at 25 mg/Kg by oral administration; assay type: functional, organism-based; method in brief: as §4
Rattus norvegicus [10] = experiment: Activity against arthritis on adjuvant-untreated paw in rats at 100 mg/Kg by oral administration; assay type: functional; method in brief: as §1
Rattus norvegicus [11] = experiment: The compound was tested for PGE-2 generation on CMC-LPS air-pouch model at 50 mg/Kg by oral administration; assay type: functional, organism-based; method in brief: as §4
Rattus norvegicus [12] = experiment: Inhibitory activity against IL-1 on CMC-LPS air-pouch model at 100 mg/Kg by oral administration; assay type: functional; method in brief: as §3
Rattus norvegicus [13] = experiment: % inhibition against arthritis on adjuvant-untreated paw in rats at 50 mg/Kg by oral administration; assay type: functional; method in brief: as §1
Rattus norvegicus [14] = experiment: Activity against arthritis on adjuvant-untreated paw in rats at 25 mg/Kg by oral administration; assay type: functional; method in brief: as §1
Rattus norvegicus [15] = experiment: Inhibitory activity against PGE-2 on CMC-LPS air-pouch model at 100 mg/Kg by oral administration; assay type: functional; method in brief: as §2
Rattus norvegicus [16] = experiment: The compound was tested for IL-1 generation on CMC-LPS air-pouch model at 25 mg/Kg by oral administration; assay type: functional, organism-based
Method in brief: (§6)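 Rats got 10 mL subcutaneous dorsal air, then 6 mL sterile 2% (w/v) CMC-Na in saline into the pouch 24 h later, then 5 ng LPS in 0.5 mL saline 24 h after that. Compound given orally as a suspension in 0.5% methyl cellulose 2 h before LPS. Exudate collected 4 h after LPS. Extra- plus intracellular IL-1 measured by LAF assay against a human recombinant IL-1α curve. Percent inhibition versus control; five rats per group.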

Rattus norvegicus [17] = experiment: % inhibition against arthritis on adjuvant-untreated paw in rats at 25 mg/Kg by oral administration; assay type: functional; method in brief: as §1
Rattus norvegicus [18] = experiment: Inhibitory activity against IL-1 on CMC-LPS air-pouch model at 12.5 mg/Kg by oral administration; assay type: functional; method in brief: as §3
Rattus norvegicus [19] = experiment: In vivo percent inhibition of IL-1 generation in rat CMC-LPS air pouch model at 100 uM concentration (local administration); assay type: functional
Method in brief: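 Rat air pouch: 10 mL air s.c. into the dorsum, 2% CMC-Na in saline 24 h later, then LPS 5 ng 24 h after CMC. Compound given locally in 5% EtOH-RPMI with 30% autologous serum, 100 μM final in exudate, at 30 min before and just before LPS. Exudate IL-1 (extra- plus intracellular) read by LAF at 4 h. n=5; % inhibition ± SEM.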

Rattus norvegicus [20] = experiment: Inhibitory activity against IL-1 on CMC-LPS air-pouch model at 25 mg/Kg by oral administration; assay type: functional; method in brief: as §3
Rattus norvegicus [21] = experiment: The compound was tested for Granuloma generation on CMC-LPS air-pouch model at 12.5 mg/Kg by oral administration; assay type: functional; method in brief: as §5
Rattus norvegicus [22] = experiment: Inhibitory activity against Granuloma on CMC-LPS air-pouch model at 50 mg/Kg by oral administration; assay type: functional; method in brief: as §5
Rattus norvegicus [23] = experiment: The compound was tested for Granuloma generation on CMC-LPS air-pouch model at 25 mg/Kg by oral administration; assay type: functional; method in brief: as §5
Rattus norvegicus [24] = experiment: Activity against arthritis on adjuvant-untreated paw in rats at 12.5 mg/Kg by oral administration; assay type: functional; method in brief: as §1
Rattus norvegicus [25] = experiment: % inhibition against arthritis on adjuvant-untreated paw in rats at 12.5 mg/Kg by oral administration; assay type: functional; method in brief: as §1
Rattus norvegicus [26] = experiment: Inhibitory activity against Granuloma on CMC-LPS air-pouch model at 200 mg/Kg by oral administration; assay type: functional; method in brief: as §5
Rattus norvegicus [27] = experiment: Inhibitory activity against Granuloma on CMC-LPS air-pouch model at 100 mg/Kg by oral administration; assay type: functional; method in brief: as §5
Rattus norvegicus [28] = experiment: Inhibitory activity against Granuloma on CMC-LPS air-pouch model at 12.5 mg/Kg by oral administration; assay type: functional; method in brief: as §5
Rattus norvegicus [29] = experiment: The compound was tested for PGE-2 generation on CMC-LPS air-pouch model at 12.5 mg/Kg by oral administration; assay type: functional, organism-based; method in brief: as §4
Rattus norvegicus [30] = experiment: Inhibitory activity against PGE-2 on CMC-LPS air-pouch model at 12.5 mg/Kg by oral administration; assay type: functional; method in brief: as §2
Rattus norvegicus [31] = experiment: Compound was evaluated in vivo for the percent inhibition of IL-1 generation in rat CMC-LPS air pouch model at 50 mg/Kg concentration (oral administration); assay type: functional; method in brief: as §3
Rattus norvegicus [32] = experiment: Inhibitory activity against PGE-2 on CMC-LPS air-pouch model at 200 mg/Kg by oral administration; assay type: functional; method in brief: as §2
Rattus norvegicus [33] = experiment: The compound was tested for Granuloma generation on CMC-LPS air-pouch model at 50 mg/Kg by oral administration; assay type: functional; method in brief: as §5
Rattus norvegicus [34] = experiment: The compound was tested for IL-1 generation on CMC-LPS air-pouch model at 12.5 mg/Kg by oral administration; assay type: functional, organism-based; method in brief: as §6
Rattus norvegicus [35] = experiment: The compound was tested for Granuloma generation on CMC-LPS air-pouch model at 100 mg/Kg by oral administration; assay type: functional; method in brief: as §5
Rattus norvegicus [36] = experiment: Inhibitory activity against PGE-2 on CMC-LPS air-pouch model at 50 mg/Kg by oral administration; assay type: functional; method in brief: as §2
Rattus norvegicus [37] = experiment: % inhibition against arthritis on adjuvant-untreated paw in rats at 100 mg/Kg by oral administration; assay type: functional; method in brief: as §1
Rattus norvegicus [38] = experiment: Inhibitory activity against PGE-2 on CMC-LPS air-pouch model at 10 mg/kg by oral administration; assay type: functional; method in brief: as §2
Rattus norvegicus [39] = experiment: Inhibitory activity against PGE-2 on CMC-LPS air-pouch model at 2.5 mg/kg by oral administration; assay type: functional; method in brief: as §2
Rattus norvegicus [40] = experiment: Inhibitory activity against Granuloma on CMC-LPS air-pouch model at 2.5 mg/kg by oral administration; assay type: functional; method in brief: as §5
Rattus norvegicus [41] = experiment: Inhibitory activity against IL-1 on CMC-LPS air-pouch model at 2.5 mg/kg by oral administration; assay type: functional; method in brief: as §3
Rattus norvegicus [42] = experiment: Inhibitory activity against IL-1 on CMC-LPS air-pouch model at 10 mg/kg by oral administration; assay type: functional; method in brief: as §3
Rattus norvegicus [43] = experiment: % inhibition against arthritis on adjuvant-untreated paw in rats at 5 mg/kg by oral administration; assay type: functional; method in brief: as §1
Rattus norvegicus [44] = experiment: Inhibitory activity against Granuloma on CMC-LPS air-pouch model at 10 mg/kg by oral administration; assay type: functional; method in brief: as §5
Rattus norvegicus [45] = experiment: The compound was tested for IL-1 generation on CMC-LPS air-pouch model at 2.5 mg/kg by oral administration; assay type: functional; method in brief: as §6

## CCc1cccc2c(/C=C(/C)C(=O)O)cc(OC)c(O)c12
Rattus norvegicus [1]
  Swelling: 33.8%
Rattus norvegicus [2]
  inhibition in vivo at 25 mg/kg: 43%
Rattus norvegicus [3]
  inhibition in vivo at 200 mg/kg: 91%
Rattus norvegicus [4]
  Concentration: 0.9 ng/mL
Rattus norvegicus [5]
  inhibition in vivo at 50 mg/kg: 65%
Rattus norvegicus [6]
  Concentration: 0.8 ng/mL
Rattus norvegicus [7]
  Wet weight: 1.16 g
Rattus norvegicus [8]
  inhibition in vivo at 25 mg/kg: 37%
Rattus norvegicus [9]
  Concentration: 5.2 ng/mL
Rattus norvegicus [10]
  Swelling: 26.8%
Rattus norvegicus [11]
  Concentration: 2.9 ng/mL
Rattus norvegicus [12]
  inhibition in vivo at 100 mg/kg: 84%
Rattus norvegicus [13]
  inhibition in vivo at 50 mg/kg: 38.8%
Rattus norvegicus [14]
  Swelling: 36.4%
Rattus norvegicus [15]
  inhibition in vivo at 100 mg/kg: 91%
Rattus norvegicus [16]
  Concentration: 1030 U/mL
Rattus norvegicus [17]
  inhibition in vivo at 25 mg/kg: 34.1%
Rattus norvegicus [18]
  inhibition in vivo at 12.5 mg/kg: < 25%
Rattus norvegicus [19]
  Inhibition: 94% and 91%
Rattus norvegicus [20]
  inhibition in vivo at 25 mg/kg: 40%
Rattus norvegicus [21]
  Wet weight: 1.93 g
Rattus norvegicus [22]
  inhibition in vivo at 50 mg/kg: 49%
Rattus norvegicus [23]
  Wet weight: 1.61 g
Rattus norvegicus [24]
  Swelling: 44.1%
Rattus norvegicus [25]
  inhibition in vivo at 12.5 mg/kg: 20.1%
Rattus norvegicus [26]
  inhibition in vivo at 200 mg/kg: 87%
Rattus norvegicus [27]
  inhibition in vivo at 100 mg/kg: 76%
Rattus norvegicus [28]
  inhibition in vivo at 12.5 mg/kg: < 25%
Rattus norvegicus [29]
  Concentration: 5.9 ng/mL
Rattus norvegicus [30]
  inhibition in vivo at 12.5 mg/kg: 35%
Rattus norvegicus [31]
  inhibition in vivo at 50 mg/kg: 65%
Rattus norvegicus [32]
  inhibition in vivo at 200 mg/kg: 90%
Rattus norvegicus [33]
  Wet weight: 1.49 g
Rattus norvegicus [34]
  Concentration: 1290 U/mL
Rattus norvegicus [35]
  Wet weight: 1.25 g
Rattus norvegicus [36]
  inhibition in vivo at 50 mg/kg: 68%
Rattus norvegicus [37]
  inhibition in vivo at 100 mg/kg: 51.4%

## C[C@]12C=CC(=O)C=C1CC[C@@H]1[C@@H]2[C@@H](O)C[C@@]2(C)[C@H]1CC[C@]2(O)C(=O)CO [PREDNISOLONE]
Rattus norvegicus [38]
  inhibition in vivo at 10 mg/kg: 86%
Rattus norvegicus [39]
  inhibition in vivo at 2.5 mg/kg: 69%
Rattus norvegicus [40]
  inhibition in vivo at 2.5 mg/kg: 48%
Rattus norvegicus [41]
  inhibition in vivo at 2.5 mg/kg: 34%
Rattus norvegicus [42]
  inhibition in vivo at 10 mg/kg: 64%
Rattus norvegicus [43]
  inhibition in vivo at 5 mg/kg: 44.4%
Rattus norvegicus [44]
  inhibition in vivo at 10 mg/kg: 88%
Rattus norvegicus [45]
  IL-1 level: 596 units/mL
